In ChEMBL document CHEMBL1122096, “Narcotic antagonistic potency of bivalent ligands which contain beta-naltrexamine. Evidence for bridging between proximal recognition sites” (1982):

Assays:
Format in all cases: functional
Cavia porcellus [1] = species: Cavia porcellus; experiment: Tested for the narcotic antagonistic activity by measuring the ratio of the IC50 of the ethylketazocine in the presence and in the absence in guinea pig ileum at 2*10e-8M
How it was run: (§1)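 Isolated-tissue antagonism assays: guinea pig ileum (GPI) against ethylketazocine or morphine, with antagonist at 2×10^-8 M; mouse vas deferens (MVD) against DADLE, with antagonist at 1×10^-7 M. The value is the agonist IC50 with antagonist divided by the agonist IC50 without antagonist, both measured in the same preparation, reported ± SE.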

Cavia porcellus [2] = species: Cavia porcellus; experiment: Tested for the narcotic antagonistic activity by measuring the ratio of the IC50 of the morphine in the presence and in the absence in guinea pig ileum at 2*10e-8M; how it was run: as §1
Cavia porcellus [3] = species: Cavia porcellus; experiment: Partial agonist activity was determined by measuring the % maximum agonist response in guinea pig ileum at 1*10e-6 M concentration of compound
Mus musculus [4] = species: Mus musculus; experiment: Partial agonist activity by measuring the % maximum agonist response in mouse vas deferens at 1*10e-6 M concentration of compound
Mus musculus [5] = species: Mus musculus; experiment: Tested for the narcotic antagonistic activity by measuring the ratio of the IC50 of the DADLE in the presence and in the absence in mouse vas deferens at 1*10e-7 M; how it was run: as §1
Cavia porcellus [6] = species: Cavia porcellus; experiment: Partial agonist activity was determined by measuring the % maximum agonist response in guinea pig ileum at 3*10e-8 M concentration of compound
Mus musculus [7] = species: Mus musculus; experiment: Partial agonist activity by measuring the % maximum agonist response in mouse vas deferens at 1*10e-7 M concentration of compound
Cavia porcellus [8] = species: Cavia porcellus; experiment: Partial agonist activity was determined by measuring the % maximum agonist response in guinea pig ileum at 5*10e-7 M concentration of compound
Cavia porcellus [9] = species: Cavia porcellus; experiment: Partial agonist activity was determined by measuring the % maximum agonist response in guinea pig ileum at 1*10e-8 M concentration of compound

SMILES	IC50 ratio (Cavia porcellus [1])	IC50 ratio (Cavia porcellus [2])	Max agonist response (Cavia porcellus [3]) [%]	Max agonist response (Mus musculus [4]) [%]	IC50 ratio (Mus musculus [5])	Max agonist response (Cavia porcellus [6]) [%]	Max agonist response (Mus musculus [7]) [%]	Max agonist response (Cavia porcellus [8]) [%]	Max agonist response (Cavia porcellus [9]) [%]
COCCOCCOCCN[C@@H]1CC[C@@]2(O)C3Cc4ccc(O)c5c4C2(CCN3CC2CC2)[C@H]1O5 (stereo not given in full)	1.63	3.45	67	49	2.09	–	–	–	–
Cc1ccc(S(=O)(=O)OCCOCCOCCN[C@@H]2CC[C@@]3(O)C4Cc5ccc(O)c6c5C3(CCN4CC3CC3)[C@H]2O6)cc1 (stereo not given in full)	3.96	3.78	–	–	4.29	57	27	–	–
Oc1ccc2c3c1O[C@H]1[C@H](NCCOCCOCCOCCOCCOCCN[C@H]4CC[C@]5(O)C6Cc7ccc(O)c8c7C5(CCN6CC5CC5)[C@@H]4O8)CC[C@@]4(O)C(C2)N(CC2CC2)CCC314	2.61	5.75	–	–	30.67	–	26	60	–
Oc1ccc2c3c1O[C@H]1[C@H](NCCOCCOCCN[C@H]4CC[C@]5(O)C6Cc7ccc(O)c8c7C5(CCN6CC5CC5)[C@@H]4O8)CC[C@@]4(O)C(C2)N(CC2CC2)CCC314	16.91	3.24	–	–	7.17	–	32	–	10
